The results in this text go back to ChEMBL document CHEMBL4257519, “Generation of a long-acting fusion inhibitor against HIV-1” (Medchemcomm, 2018).

The test system of data set [1] is Human immunodeficiency virus 1. Put plainly: Antiviral activity against HIV1 subtype B' CNE6 pseudovirus assessed as inhibition of viral infection in Ghost (3)X4/R5 cells after 48 hrs by Bright-Glo luciferase reporter gene assay. In kind it is functional, organism-based. The following applies: Human immunodeficiency virus 1, subtype B' CNE6, 48 h. The essentials:
(§1)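 Single-round env-pseudotyped luciferase reporter viruses were made in HEK293T cells with the pNL4-3.Luc.R-E backbone. Ghost(3)X4/R5 target cells (CD4, CXCR4, CCR5) were grown in DMEM with 10% heat-inactivated FBS at 37 °C, 5% CO2. Peptides in 3-fold dilutions were preincubated with 100 TCID50 of virus for 1 h at room temperature. The mixture was added at 10^4 cells/well for 48 h at 37 °C. IC50 came from a variable-slope dose-response fit of luciferase reduction versus controls.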
Background: In a reporter assay the amount or activity of a reporter protein is the signal.

Data set [2] deals with Human immunodeficiency virus 1. The data set is described as follows: Antiviral activity against HIV1 subtype B' CNE11 pseudovirus assessed as inhibition of viral infection in Ghost (3)X4/R5 cells after 48 hrs by Bright-Glo luciferase reporter gene assay. In kind it is functional, organism-based. The following applies: Human immunodeficiency virus 1, subtype B' CNE11, 48 h. An outline of the steps:
as §1

Data set [3] relates to Human immunodeficiency virus 1. The data set is described as follows: Antiviral activity against HIV1 subtype BC CNE15 pseudovirus assessed as inhibition of viral infection in Ghost (3)X4/R5 cells after 48 hrs by Bright-Glo luciferase reporter gene assay. In kind it is functional, organism-based. The following applies: Human immunodeficiency virus 1, subtype BC CNE15, 48 h. The essentials:
as §1

The test system of data set [4] is Human immunodeficiency virus 1. The data set is described as follows: Antiviral activity against HIV1 subtype BC CNE30 pseudovirus assessed as inhibition of viral infection in Ghost (3)X4/R5 cells after 48 hrs by Bright-Glo luciferase reporter gene assay. In kind it is functional, organism-based. The following applies: Human immunodeficiency virus 1, subtype BC CNE30, 48 h. The essentials:
as §1

Data set [5] relates to Human immunodeficiency virus 1. Put plainly: Antiviral activity against HIV1 subtype CRF01_AE CNE5 pseudovirus assessed as inhibition of viral infection in Ghost (3)X4/R5 cells after 48 hrs by Bright-Glo luciferase reporter gene assay. The data set is classed as functional, organism-based, HIV-1 CRF01_AE. The following applies: Human immunodeficiency virus 1, CNE5, 48 h. An outline of the steps:
as §1

Data set [6] has as its system Human immunodeficiency virus 1. Put plainly: Antiviral activity against HIV1 subtype CRF01_AE CNE55 pseudovirus assessed as inhibition of viral infection in Ghost (3)X4/R5 cells after 48 hrs by Bright-Glo luciferase reporter gene assay. The following applies: Human immunodeficiency virus 1, CNE55, 48 h. In kind it is functional, organism-based, HIV-1 CRF01_AE. An outline of the steps: as §1

Data set [7] has as its system Human immunodeficiency virus 1. Put plainly: Antiviral activity against HIV-1 subtype B SF162 pseudovirus assessed as inhibition of viral infection in Ghost (3)X4/R5 cells after 48 hrs by Bright-Glo luciferase reporter gene assay. The following applies: Human immunodeficiency virus 1, SF162 ISOLATE. In kind it is functional, organism-based. An outline of the steps:
as §1

For data set [8], the system named is Human immunodeficiency virus 1. The data set is described as follows: Antiviral activity against HIV-1 subtype B JRFL pseudovirus assessed as inhibition of viral infection in Ghost (3)X4/R5 cells after 48 hrs by Bright-Glo luciferase reporter gene assay. In kind it is functional, organism-based, HIV-1 group M. The following applies: Human immunodeficiency virus 1, JRFL. The essentials: as §1

Data set [9] has as its system Human immunodeficiency virus 1. The data set is described as follows: Antiviral activity against HIV-1 subtype B HXB2 pseudovirus assessed as inhibition of viral infection in Ghost (3)X4/R5 cells after 48 hrs by Bright-Glo luciferase reporter gene assay. In kind it is functional, organism-based. The following applies: Human immunodeficiency virus 1, M:B_HXB2R. The essentials:
as §1

For another data set, the system named is chymotrypsin. The data set is described as follows: Drug metabolism assessed as chymotrypsin (unknown origin)-mediated compound degradation by measuring compound half life at 25 uM by HPLC analysis. The data set is classed as ADME, Homo sapiens. The essentials:
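Peptide stock was 1 mM in DMSO, diluted into 50 mM PBS pH 7.4 containing chymotrypsin (0.5 ng/μL) and 50 mM CaCl2. Digestion ran at 30 °C. Remaining peptide was monitored by reversed-phase HPLC on a C4 column at 1.0 mL/min, acetonitrile/water with 0.1% TFA.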

For data set [10], the system named is Human immunodeficiency virus 1. Put plainly: Resistance index, ratio of IC50 for inhibition of gp41 D36G mutant-mediated T20-resistant HIV1 NL4-3 viral infection in Ghost (3)X4/R5 cells to IC50 for inhibition of gp41-mediated HIV1 NL4-3 infection in Ghost (3)X4/R5 cells. The data set is classed as cell-based.
The test system of data set [11] is Human immunodeficiency virus 1. Put plainly: Resistance index, ratio of IC50 for inhibition of gp41 I37T mutant-mediated T20-resistant HIV1 NL4-3 viral infection in Ghost (3)X4/R5 cells to IC50 for inhibition of gp41-mediated HIV1 NL4-3 infection in Ghost (3)X4/R5 cells. The data set is classed as cell-based.
Data set [12] concerns Human immunodeficiency virus 1. Put plainly: Resistance index, ratio of IC50 for inhibition of gp41 V38M mutant-mediated T20-resistant HIV1 NL4-3 viral infection in Ghost (3)X4/R5 cells to IC50 for inhibition of gp41-mediated HIV1 NL4-3 infection in Ghost (3)X4/R5 cells. The data set is classed as cell-based.
For data set [13], the system named is Human immunodeficiency virus 1. The data set is described as follows: Resistance index, ratio of IC50 for inhibition of gp41 Q40H mutant-mediated T20-resistant HIV1 NL4-3 viral infection in Ghost (3)X4/R5 cells to IC50 for inhibition of gp41-mediated HIV1 NL4-3 infection in Ghost (3)X4/R5 cells. In kind it is cell-based.
Data set [14] has as its system Human immunodeficiency virus 1. The data set is described as follows: Resistance index, ratio of IC50 for inhibition of gp41 N43K mutant-mediated T20-resistant HIV1 NL4-3 viral infection in Ghost (3)X4/R5 cells to IC50 for inhibition of gp41-mediated HIV1 NL4-3 infection in Ghost (3)X4/R5 cells. The data set is classed as cell-based.
Data set [15] deals with Human immunodeficiency virus 1. Put plainly: Resistance index, ratio of IC50 for inhibition of gp41 I37T/N43K double mutant-mediated T20-resistant HIV1 NL4-3 viral infection in Ghost (3)X4/R5 cells to IC50 for inhibition of gp41-mediated HIV1 NL4-3 infection in Ghost (3)X4/R5 cells. In kind it is cell-based.
The subject of data set [16] is Human immunodeficiency virus 1. Put plainly: Resistance index, ratio of IC50 for inhibition of gp41 G36S/V38M double mutant-mediated T20-resistant HIV1 NL4-3 viral infection in Ghost (3)X4/R5 cells to IC50 for inhibition of gp41-mediated HIV1 NL4-3 infection in Ghost (3)X4/R5 cells. The data set is classed as cell-based.
Data set [17] relates to Human immunodeficiency virus 1. Put plainly: Resistance index, ratio of IC50 for inhibition of gp41 V38A/N42T double mutant-mediated T20-resistant HIV1 NL4-3 viral infection in Ghost (3)X4/R5 cells to IC50 for inhibition of gp41-mediated HIV1 NL4-3 infection in Ghost (3)X4/R5 cells. In kind it is cell-based.
Data set [18] concerns Human immunodeficiency virus 1. Put plainly: Resistance index, ratio of IC50 for inhibition of gp41 V38A mutant-mediated T20-resistant HIV1 NL4-3 viral infection in Ghost (3)X4/R5 cells to IC50 for inhibition of gp41-mediated HIV1 NL4-3 infection in Ghost (3)X4/R5 cells. The data set is classed as cell-based.

Where a SMILES comes first, the peptide text is derived from it. Bridges are numbered along the chain shown (N, C = ends). [ ]: non-standard residue; d: D form. S5 = C=CCCC[C@](C)(N)C(=O)O

Turning to `CC[C@H](C)[C@H](NC(=O)[C@H](CCCCN)NC(=O)[C@H](CCCCN)NC(=O)[C@H](CC(=O)O)NC(=O)[C@H](Cc1c[nH]c2ccccc12)NC(=O)[C@H](CCC(=O)O)NC(=O)[C@H](CCC(=O)O)NC(=O)[C@H](Cc1c[nH]c2ccccc12)NC(=O)[C@@H](NC(=O)[C@H](CCSC)NC(C)=O)[C@@H](C)O)C(=O)N[C@@H](CCC(=O)O)C(=O)N[C@@H](CCC(=O)O)C(=O)N[C@@H](Cc1ccc(O)cc1)C(=O)N[C@H](C(=O)N[C@@]1(C)CCC/C=C\CCC[C@@](C)(C(=O)N[C@@H](CC(C)C)C(=O)N[C@H](C(=O)N[C@@H](CCCCN)C(=O)N[C@@H](CCCCN)C(=O)N[C@@H](CO)C(N)=O)[C@@H](C)CC)NC(=O)[C@H](CCC(=O)O)NC(=O)[C@H]([C@@H](C)CC)NC(=O)[C@H](CCCCN)NC1=O)[C@@H](C)O` (Ac-MTWEEWDKKIEEYT[S5]KIE[S5]LIKKS-NH2; staple (Z) 15-19), the IC50 is 10.4 nM in [1]; 8.8 nM in data set [2]; 14 nM in [3]; 71.7 nM in data set [4]; 27.7 nM in data set [5]; 82.3 nM in data set [6]. Further, the IC50 in [7] is 14.4 nM; in data set [8] it was 8.7 nM; in [9] it was 0.5 nM. For the same compound, the half-life at 25 µM in the data set with chymotrypsin is 8.25 h.

For the compound `CC[C@H](C)[C@H](NC(=O)[C@H](CC(C)C)NC(=O)[C@H](CCC(=O)O)NC(=O)[C@H](CCC(=O)O)NC(=O)[C@@H](NC(=O)[C@H](CCCCN)NC(=O)[C@H](CCCCN)NC(=O)[C@@H](NC(=O)[C@H](Cc1ccc(O)cc1)NC(=O)[C@]1(C)CCC/C=C\CCC[C@](C)(NC(=O)[C@H](CC(=O)O)NC(=O)[C@H](Cc2c[nH]c3ccccc23)NC(=O)[C@H](CCC(=O)O)NC(=O)[C@H](CCC(=O)O)NC(=O)[C@H](Cc2c[nH]c3ccccc23)NC(=O)[C@@H](NC(=O)[C@H](CCSC)NC(C)=O)[C@@H](C)O)C(=O)N[C@@H](CCCCN)C(=O)N[C@@H]([C@@H](C)CC)C(=O)N[C@@H](CCC(=O)O)C(=O)N1)[C@@H](C)O)[C@@H](C)CC)C(=O)N[C@@H](CCCCN)C(=O)N[C@@H](CCCCN)C(=O)N[C@@H](CO)C(N)=O` (Ac-MTWEEWD[S5]KIE[S5]YTKKIEELIKKS-NH2; staple (Z) 8-12), the IC50 in data set [1] stood at 12.5 nM; in data set [2] it was 7.2 nM; in [3] it was 3.3 nM; in [4], 16.2 nM; in data set [5], 6.8 nM; in data set [6] it was 20.3 nM. Besides, the IC50 amounted to 3.3 nM in [7], 8.6 nM in [8] and 0.4 nM in data set [9]. Further, the half-life at 25 µM in the data set on chymotrypsin came out at 11.8 h.

With `CC[C@H](C)[C@H](NC(=O)[C@H](CC(C)C)NC(=O)[C@]1(C)CCC/C=C\CCC[C@](C)(NC(=O)[C@@H](NC(=O)[C@H](Cc2ccc(O)cc2)NC(=O)[C@]2(C)CCC/C=C\CCC[C@](C)(NC(=O)[C@H](CC(=O)O)NC(=O)[C@H](Cc3c[nH]c4ccccc34)NC(=O)[C@H](CCC(=O)O)NC(=O)[C@H](CCC(=O)O)NC(=O)[C@H](Cc3c[nH]c4ccccc34)NC(=O)[C@@H](NC(=O)[C@H](CCSC)NC(C)=O)[C@@H](C)O)C(=O)N[C@@H](CCCCN)C(=O)N[C@@H]([C@@H](C)CC)C(=O)N[C@@H](CCC(=O)O)C(=O)N2)[C@@H](C)O)C(=O)N[C@@H](CCCCN)C(=O)N[C@@H]([C@@H](C)CC)C(=O)N[C@@H](CCC(=O)O)C(=O)N1)C(=O)N[C@@H](CCCCN)C(=O)N[C@@H](CCCCN)C(=O)N[C@@H](CO)C(N)=O` (Ac-MTWEEWD[S5]KIE[S5]YT[S5]KIE[S5]LIKKS-NH2; staple (Z) 8-12, 15-19), the IC50 in data set [1] was 1.2 nM; in [2] it was 2.6 nM; in data set [3] it was 1.8 nM; in [4], 7.7 nM; in data set [5] it was 3.6 nM; in data set [6], 5.3 nM. Further, the IC50 in [7] is 1 nM; in data set [8], 0.6 nM; in [9], 0.05 nM. Moreover, the Ratio IC50 in data set [10] came out at 1.4; in data set [11], 1.6; in [12], 1; in [13], 1.1; in data set [14], 3.3; in data set [15] it was 2.2. Further, the Ratio IC50 in [16] was found to be 2.1; in data set [17] it was 0.5; in data set [18] it was 0.8. In the data set on chymotrypsin, the half-life at 25 µM worked out at 61.1 h.

Consider Ac-MTWEEWDKKIEEYTKKIEELIKKS-NH2, for which the IC50 in data set [1] is 10.3 nM; in data set [2], 5.9 nM; in [3], 7.5 nM; in data set [4], 22.3 nM; in data set [5], 35 nM; in data set [6], 12.9 nM. Further, the half-inhibitory concentration (IC50) in data set [7] worked out at 2.9 nM; in data set [8], 7.3 nM; in data set [9], 2.4 nM. Also, the Ratio IC50 in data set [10] was 2.3; in [11], 2.6; in data set [12], 2.3; in [13], 1.1; in data set [14], 19; in [15], 13. For the same compound, the Ratio IC50 in [16] was 3.4; in data set [17], 1.2; in data set [18], 1.5. In the data set with chymotrypsin, the half-life at 25 µM was 2.08 h.

As usually defined, the IC50 is the midpoint of a concentration-inhibition curve. As a reminder, the half-life is how long it takes for the measured level to halve.
